Reference: publication PMC5126733 (Journal of medicinal chemistry, 2015)

Assays:
[1] = biological target: T1, recombinant human aromatase (CYP19) (Homo sapiens, UniProt P11511); assay: Inhibition of recombinant human aromatase; type: biochemical; details: ratio of aromatase IC50 values vs compound 7
T1 sequence (P11511 1-503): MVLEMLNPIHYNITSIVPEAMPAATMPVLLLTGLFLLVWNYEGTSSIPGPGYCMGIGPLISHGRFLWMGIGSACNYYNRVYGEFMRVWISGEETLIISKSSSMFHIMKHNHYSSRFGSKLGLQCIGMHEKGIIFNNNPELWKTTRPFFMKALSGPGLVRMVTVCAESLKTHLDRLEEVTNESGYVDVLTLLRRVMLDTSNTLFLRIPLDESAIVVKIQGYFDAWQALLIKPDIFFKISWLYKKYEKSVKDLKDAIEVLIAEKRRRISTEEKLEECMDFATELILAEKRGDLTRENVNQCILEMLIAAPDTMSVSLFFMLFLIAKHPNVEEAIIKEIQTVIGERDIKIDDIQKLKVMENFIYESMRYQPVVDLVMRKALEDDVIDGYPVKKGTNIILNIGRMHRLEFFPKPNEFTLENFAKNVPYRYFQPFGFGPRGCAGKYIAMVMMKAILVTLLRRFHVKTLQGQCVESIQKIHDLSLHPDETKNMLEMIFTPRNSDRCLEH

[2] = tested on: progesterone receptor (PGR) mRNA expression in MCF-7 human breast cancer cells; assay: Antagonism of β-estradiol; type: cell-based; details: MCF-7 cells, 1 μM compound, 10 nM E2, 24 h
Outline: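 MCF-7 cells were grown in MEM with 10% FBS at 37 °C in 5% CO2, then preconditioned 72 h in charcoal-stripped FBS. They were treated 24 h with 1 μM test compound, vehicle (0.1% methanol) or a positive-control antiestrogen, all with 10 nM E2. PGR mRNA was measured by TaqMan RT-qPCR (40 cycles), normalized to GAPDH by 2−ΔΔCt, and expressed as % of E2-stimulated expression.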

[3] = combination arm (with tamoxifen) of the ATAC trial; cited from earlier work
[4] = tested on: postmenopausal women with breast cancer; details: five-year ATAC trial, anastrozole alone compared to tamoxifen alone; cited from earlier work
ER in MCF-7-2a cells = details: cited from earlier work
recombinant human ER-α = biological target: T2, recombinant human ER-α (Homo sapiens, UniProt P03372); details: at 100 μM compound; compound 7; cited from earlier work
T2 sequence (P03372 1-595): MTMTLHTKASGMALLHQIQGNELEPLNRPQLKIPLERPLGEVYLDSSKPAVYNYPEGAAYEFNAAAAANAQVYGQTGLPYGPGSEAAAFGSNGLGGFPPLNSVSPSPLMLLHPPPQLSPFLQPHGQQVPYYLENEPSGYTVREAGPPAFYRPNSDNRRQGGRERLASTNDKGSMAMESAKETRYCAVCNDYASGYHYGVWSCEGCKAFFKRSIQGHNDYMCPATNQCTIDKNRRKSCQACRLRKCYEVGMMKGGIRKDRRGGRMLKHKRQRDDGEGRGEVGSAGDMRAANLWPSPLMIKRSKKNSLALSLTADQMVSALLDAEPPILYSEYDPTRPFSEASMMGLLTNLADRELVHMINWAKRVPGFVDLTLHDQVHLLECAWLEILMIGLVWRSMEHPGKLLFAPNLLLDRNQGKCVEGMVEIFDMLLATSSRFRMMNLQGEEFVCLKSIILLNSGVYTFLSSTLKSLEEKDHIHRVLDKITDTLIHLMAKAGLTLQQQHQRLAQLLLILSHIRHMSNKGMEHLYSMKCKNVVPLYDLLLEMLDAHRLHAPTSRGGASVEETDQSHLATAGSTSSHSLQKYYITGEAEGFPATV

Compound: Oc1ccc(C(=C(Cn2ccnc2)c2ccccc2)c2ccc(O)cc2)cc1 [Compound 12, 4,4'-(3-(1H-Imidazol-1-yl)-2-phenylprop-1-ene-1,1-diyl)diphenol]
- fold improvement in aromatase inhibitory activity compared with 7 [1]: > 5000 fold
- PGR mRNA expression level in the presence of 10 nM E2 (E2 alone = 100%) [2]: 26-31%

Compound: Endoxifen
- PGR mRNA expression level in the presence of 10 nM E2 (E2 alone = 100%) [2]: 10%

Compound: Oc1ccc(C(Cn2ccnc2)=C(c2ccc(O)cc2)c2ccc(O)cc2)cc1 [Compound 18a, 4,4',4”-(3-(1H-Imidazol-1-yl)prop-1-ene-1,1,2-triyl)triphenol]
- PGR mRNA expression level in the presence of 10 nM E2 (E2 alone = 100%) [2]: 26-31%

Compound: CC(C)(C#N)c1cc(Cn2cncn2)cc(C(C)(C)C#N)c1 [anastrozole]
- lowering of serum concentration of anastrozole in the combination arm [3]: 27%
- improvement of disease-free survival [4]: 13%
- reduction in occurrence of contralateral breast cancer [4]: 42%
- reduction in risk of distant metastasis [4]: 14%
- reduction in the time-to-recurrence [4]: 21%

Compound: CCC(=C(c1ccc(O)cc1)c1ccc(O)cc1)c1ccccc1 [Compound 7]
- ER antagonist/agonist character (ER in MCF-7-2a cells): good ER antagonist without significant agonistic side effects
- ER-α percent competition (recombinant human ER-α): 80% competition

Compound: Nc1ccc(C(Cn2ccnc2)=C(c2ccc(O)cc2)c2ccc(O)cc2)cc1 [Compound 26, 4,4'-(2-(4-Aminophenyl)-3-(1H-imidazol-1-yl)prop-1-ene-1,1-diyl)diphenol]
- PGR mRNA expression level in the presence of 10 nM E2 (E2 alone = 100%) [2]: 26-31%

Compound: Oc1ccc(C(=C(Cn2ccnc2)c2ccc(O)c(F)c2)c2ccc(O)cc2)cc1 [Compound 18b, 4,4'-(2-(3-Fluoro-4-hydroxyphenyl)-3-(1H-imidazol-1-yl)prop-1-ene-1,1-diyl)diphenol]
- PGR mRNA expression level in the presence of 10 nM E2 (E2 alone = 100%) [2]: 26-31%
